Laboratory results from ChEMBL document CHEMBL4340510, “Design, synthesis, and biological evaluation of truncated deguelin derivatives as Hsp90 inhibitors” (Eur J Med Chem, 2019).
Active and inactive are the calls of the source. No cut-off for these calls is given here.

What was measured:
NCI-H1299 = assay: Antiproliferative activity against human NCI-H1299 cells after 72 hrs by MTT assay; type: functional, cell-based; settings: NCI-H1299, 72 h
Method in brief: (§1)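 Cells in RPMI 1640 are seeded at 4,000 cells/well and held 24 h at 37 °C, 5% CO2. Medium is replaced with compound-containing medium (DMSO ≤0.25%) for 72 h at 37 °C. MTT read-out by absorbance at 570 nm. Quadruplicate wells, repeated three times; values are means of three independent experiments.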

A549 = assay: Antiproliferative activity against human A549 cells after 72 hrs by MTT assay; type: functional, cell-based; settings: A549, 72 h; method in brief: as §1
[1] = molecular target: Heat shock protein HSP 90-alpha (Homo sapiens, UniProt P07900); assay: Inhibition of FITC-geldanamycin binding to recombinant human full-length C-terminal His-tagged HSP90alpha […] (1 to 732 residues) expressed in Escherichia coli after 1 hr by fluorescence polarization assay
[2] = molecular target: T1, Heat shock protein HSP90 (Homo sapiens) (UniProt P07900+P08238); assay: Inhibition of HSP90 in human MCF7 cells assessed as reduction in AKT expression at 4 uM by coimmunoprecipitation-based Western blot assay; type: cell-based
Method in brief: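 Cells are treated with 4 μM. Anti-Hsp90 or anti-Akt antibodies are added to the supernatants, and immune complexes are pulled down with protein A agarose. Complexes are eluted by boiling in loading buffer and immunoblotted with anti-Hsp90 or anti-Akt antibodies.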

[3] = molecular target: T1, Heat shock protein HSP90 (Homo sapiens); assay: Inhibition of HSP90 in human MCF7 cells assessed as decrease in phosphorylation of mTOR after 48 hrs by Western blot analysis; type: cell-based
Method in brief: (§2)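 Cells are treated 48 h and washed twice in ice-cold PBS. They are lysed on ice for 20 min and spun at 13,000 g, 4 °C. 20 μg protein is run on 8-12% SDS-PAGE and transferred to PVDF. Membranes are probed overnight at 4 °C with primary antibodies (Bcl-xL, cleaved caspase-3, mTOR/p-mTOR, MAPK/p-MAPK, Akt/p-Akt, HIF-1α, survivin; β-actin/GAPDH loading). HRP secondary and chemiluminescence detection follow.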

[4] = molecular target: T1, Heat shock protein HSP90 (Homo sapiens); assay: Inhibition of HSP90 in human MCF7 cells assessed as down regulation of HIF-1alpha expression after 48 hrs by Western blot analysis; type: cell-based; method in brief: as §2
MCF7 [5] = assay: Cell cycle arrest in human MCF7 cells assessed as accumulation at G1 phase at 1 uM after 48 hrs by propidium iodide staining-based flow cytometry (reference value: 60.61%); type: functional
Method in brief: (§3)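 5×10^4 cells are seeded, incubated overnight, then treated 48 h. Cells are washed in cold PBS and fixed in 70% ethanol at −20 °C for 12 h. They are then stained with 100 µg/mL RNase plus 50 µg/mL PI in PBS, 37 °C for 30 min. DNA content is measured by flow cytometry.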

MCF7 [6] = assay: Cell cycle arrest in human MCF7 cells assessed as accumulation at G2 phase at 1 uM after 48 hrs by propidium iodide staining-based flow cytometry (reference value: 22.74%); type: functional; method in brief: as §3
MCF7 [7] = assay: Cell cycle arrest in human MCF7 cells assessed as accumulation at S phase at 2 uM after 48 hrs by propidium iodide staining-based flow cytometry (reference value: 16.64%); type: functional; method in brief: as §3
MCF7 [8] = assay: Induction of apoptosis in human MCF7 cells assessed as rounding of nuclei at 0.5 to 4 uM after 36 hrs by hoechst 33258 staining-based fluorescence microscopy; type: functional, cell-based
Method in brief: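 Approximately 5×10^4 cells per well are exposed to 0, 0.5, 1.0, 2.0 or 4.0 μM for 36 h. Cells are PBS-washed and fixed in 4% paraformaldehyde for 30 min. They are stained with 20 μg/ml Hoechst 33258 for 15 min at room temperature in the dark, and nuclear morphology is examined by fluorescence microscopy.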

MCF7 [9] = assay: Induction of apoptosis in human MCF7 cells assessed as increase in late apoptotic cells after 36 hrs by Annexin V-FITC/propidium iodide double staining-based flow cytometry; type: functional, cell-based
Method in brief: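 Cells (1×10^5/well) are cultured 24 h, then treated in triplicate for 36 h at 0.5, 1.0, 2.0 or 4.0 μM. Vehicle is 1‰ DMSO in complete medium. Cells are stained with FITC-Annexin V and PI for 15 min in the dark and analysed by flow cytometry. Mean±SD of three independent experiments.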

MCF7 [10] = assay: Induction of apoptosis in human MCF7 cells assessed as increase in cleaved-caspase3 expression at 1 to 4 uM after 48 hrs by Western blot analysis; type: functional, cell-based; method in brief: as §2
MCF7 [11] = assay: Potency index, ratio of deguelin IC50 to test compound IC50 for human MCF7 cells; type: functional
Method in brief: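 MTT assay on MCF-7 cells. Cells were seeded at 4,000/well and pre-incubated 24 h at 37 °C in humidified 5% CO2, then exposed to a range of compound concentrations for 72 h, with DMSO at no more than 0.25%. Absorbance was read at 570 nm, in quadruplicate, repeated three times. The IC50 for each test compound and for deguelin is the mean of three independent experiments, and the index is the deguelin IC50 divided by the compound IC50.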

MCF7 [12] = assay: Cell cycle arrest in human MCF7 cells assessed as increase in accumulation at S phase after 48 hrs by propidium iodide staining-based flow cytometry; type: functional; method in brief: as §3
MCF7 [13] = assay: Cell cycle arrest in human MCF7 cells assessed as increase in accumulation at G2 phase after 48 hrs by propidium iodide staining-based flow cytometry; type: functional; method in brief: as §3
MCF7 [14] = assay: Induction of apoptosis in human MCF7 cells assessed as decrease in Bcl-xL expression at 1 to 4 uM after 48 hrs by Western blot analysis
MCF7 [15] = assay: Cell cycle arrest in human MCF7 cells assessed as accumulation at G2 phase at 4 uM after 48 hrs by propidium iodide staining-based flow cytometry (reference value: […])

Structure (SMILES): COc1cc(OC)c(OC)cc1CC(=O)c1ccc2c(c1OC)C=CC(C)(C)O2
- IC50 (NCI-H1299): 3.4 µM
- IC50 (A549): 3.46 µM
- IC50 [1]: 0.06 µM
- inhibition [2]: Active
- inhibition [3]: Dose-dependent effect
- inhibition [4]: Dose-dependent effect
- Activity (MCF7 [5]): 55.26%
- Activity (MCF7 [6]): 21.55%
- Activity (MCF7 [7]): 19.64%
- Activity (MCF7 [8]): Active
- Activity (MCF7 [9]): Dose-dependent effect
- Activity (MCF7 [10]): Active
- Ratio IC50 (MCF7 [11]): 3
- Activity (MCF7 [12]): Dose-dependent effect
- Activity (MCF7 [13]): Dose-dependent effect
- Activity (MCF7 [14]): Active
- Activity (MCF7 [15]): 29.58%
